The source of these data is ChEMBL document CHEMBL1138631, “Synthesis and amine transporter affinities of novel phenyltropane derivatives as potential positron emission tomography (PET) imaging agents” (Bioorg Med Chem Lett, 2004).

The target in assay [1] is Norepinephrine transporter (Rattus norvegicus, UniProt Q9WTR4). In words: Displacement of [3H]-nisoxetine from norepinephrine transporter of rat cerebral corticex homogenate. The method in brief:
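Competition binding in rat cerebral cortical homogenates incubated with 0.35 nM [3H]nisoxetine; Ki reported in nM.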

Assay [2] has as its target Monoamine transporters; Norepininephrine & dopamine (Rattus norvegicus) (UniProt P23977+Q9WTR4). In words: Ratio of Ki for dopamine and norepinephrine transporters. The class given is protein assay. In short, it runs like this:
(§1)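 Selectivity calculated as Ki at SERT or NET divided by Ki at DAT. Ki values came from radioligand competition assays with tritiated ligands selective for each transporter in rat forebrain tissue preparations. A ratio above 1.0 means preference for DAT.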

Assay [3] deals with Sodium-dependent serotonin transporter (Rattus norvegicus, UniProt P31652). Put plainly: Displacement of [3H]cyanoimiprimine from serotonin transporter of rat cerebral cortical homogenate. The method in brief: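 Rat cerebral cortical homogenates incubated with 0.71 nM [3H]cyanoimiprimine in a radioligand competition binding assay; affinity expressed as Ki in nM.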
Assay [4] addresses Monoamine transporters; serotonin & dopamine (Rattus norvegicus) (UniProt P31652+P23977). In words: Ratio of Ki for dopamine and serotonin transporters. The assay is classed as protein assay. The method in brief:
as §1

The target of assay [5] is Sodium-dependent dopamine transporter (Homo sapiens, UniProt Q01959). In words: Inhibition of [18F]PET binding to dopamine transporter of human brain.
The target in assay [6] is Sodium-dependent dopamine transporter (Rattus norvegicus, UniProt P23977). In words: Displacement of [3H]CIT from dopamine transporter of rat striatal homogenate.

The structures appear in SMILES notation. pKi: −log10 of the molar value.

Chain of Sodium-dependent dopamine transporter (Homo sapiens, UniProt Q01959) (Q01959 whole entry): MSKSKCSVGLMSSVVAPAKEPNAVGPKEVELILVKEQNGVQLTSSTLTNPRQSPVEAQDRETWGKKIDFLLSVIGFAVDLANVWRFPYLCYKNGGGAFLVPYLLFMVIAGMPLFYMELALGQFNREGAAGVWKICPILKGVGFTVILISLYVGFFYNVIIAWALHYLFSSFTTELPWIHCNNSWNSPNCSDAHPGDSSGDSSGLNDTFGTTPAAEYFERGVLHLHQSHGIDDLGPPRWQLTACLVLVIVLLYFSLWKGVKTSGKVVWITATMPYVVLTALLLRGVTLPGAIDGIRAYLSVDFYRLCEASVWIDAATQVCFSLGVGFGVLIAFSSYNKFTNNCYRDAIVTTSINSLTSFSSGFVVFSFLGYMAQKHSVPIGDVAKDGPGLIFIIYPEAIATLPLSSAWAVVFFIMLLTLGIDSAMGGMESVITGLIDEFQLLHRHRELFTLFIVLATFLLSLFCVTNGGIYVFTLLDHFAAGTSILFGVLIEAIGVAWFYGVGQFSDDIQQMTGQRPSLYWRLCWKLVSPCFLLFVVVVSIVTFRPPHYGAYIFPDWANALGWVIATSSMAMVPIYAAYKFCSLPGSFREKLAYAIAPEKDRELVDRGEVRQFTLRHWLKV
Chain of Sodium-dependent serotonin transporter (P31652 whole entry): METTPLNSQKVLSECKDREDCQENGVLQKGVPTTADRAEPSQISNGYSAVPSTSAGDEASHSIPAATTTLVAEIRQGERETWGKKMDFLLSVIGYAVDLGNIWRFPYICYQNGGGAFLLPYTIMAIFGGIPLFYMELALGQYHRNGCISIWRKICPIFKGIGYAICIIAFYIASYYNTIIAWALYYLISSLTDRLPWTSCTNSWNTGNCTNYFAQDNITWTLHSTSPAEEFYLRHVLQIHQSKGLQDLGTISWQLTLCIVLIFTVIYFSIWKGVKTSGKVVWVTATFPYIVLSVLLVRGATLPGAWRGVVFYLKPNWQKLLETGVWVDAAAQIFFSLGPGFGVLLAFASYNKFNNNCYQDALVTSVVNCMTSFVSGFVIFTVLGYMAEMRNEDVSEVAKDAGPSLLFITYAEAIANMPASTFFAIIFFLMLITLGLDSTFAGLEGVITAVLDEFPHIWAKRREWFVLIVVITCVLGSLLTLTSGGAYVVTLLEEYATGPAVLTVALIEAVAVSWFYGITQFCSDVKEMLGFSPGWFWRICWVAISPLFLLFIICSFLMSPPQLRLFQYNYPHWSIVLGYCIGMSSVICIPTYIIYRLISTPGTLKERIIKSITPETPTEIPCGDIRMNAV
Chain of Sodium-dependent dopamine transporter (Rattus norvegicus, UniProt P23977) (P23977 whole entry): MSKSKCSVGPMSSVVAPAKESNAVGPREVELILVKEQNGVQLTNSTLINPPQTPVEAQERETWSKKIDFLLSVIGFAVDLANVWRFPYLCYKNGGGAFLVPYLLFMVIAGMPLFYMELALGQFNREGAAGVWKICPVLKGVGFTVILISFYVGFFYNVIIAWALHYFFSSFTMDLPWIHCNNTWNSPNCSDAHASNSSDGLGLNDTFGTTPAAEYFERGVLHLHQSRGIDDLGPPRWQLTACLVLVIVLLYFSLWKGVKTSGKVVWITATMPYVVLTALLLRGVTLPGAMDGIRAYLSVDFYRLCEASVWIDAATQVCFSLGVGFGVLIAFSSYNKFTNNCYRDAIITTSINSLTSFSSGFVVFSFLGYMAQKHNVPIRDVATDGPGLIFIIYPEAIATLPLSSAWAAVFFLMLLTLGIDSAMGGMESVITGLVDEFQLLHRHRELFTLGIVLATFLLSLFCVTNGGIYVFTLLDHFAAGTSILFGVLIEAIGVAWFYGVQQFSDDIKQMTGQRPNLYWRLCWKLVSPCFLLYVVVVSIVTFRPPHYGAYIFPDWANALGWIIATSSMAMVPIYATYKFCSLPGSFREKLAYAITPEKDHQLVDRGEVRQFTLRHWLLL
Chain of Monoamine transporters; serotonin & dopamine (Rattus norvegicus) (P23977 whole entry, looked up): as the sequence (P23977 whole entry) above
Chain of Monoamine transporters; serotonin & dopamine (Rattus norvegicus) (P31652 whole entry, looked up): as the sequence (P31652 whole entry) above
Chain of Norepinephrine transporter (Q9WTR4 whole entry): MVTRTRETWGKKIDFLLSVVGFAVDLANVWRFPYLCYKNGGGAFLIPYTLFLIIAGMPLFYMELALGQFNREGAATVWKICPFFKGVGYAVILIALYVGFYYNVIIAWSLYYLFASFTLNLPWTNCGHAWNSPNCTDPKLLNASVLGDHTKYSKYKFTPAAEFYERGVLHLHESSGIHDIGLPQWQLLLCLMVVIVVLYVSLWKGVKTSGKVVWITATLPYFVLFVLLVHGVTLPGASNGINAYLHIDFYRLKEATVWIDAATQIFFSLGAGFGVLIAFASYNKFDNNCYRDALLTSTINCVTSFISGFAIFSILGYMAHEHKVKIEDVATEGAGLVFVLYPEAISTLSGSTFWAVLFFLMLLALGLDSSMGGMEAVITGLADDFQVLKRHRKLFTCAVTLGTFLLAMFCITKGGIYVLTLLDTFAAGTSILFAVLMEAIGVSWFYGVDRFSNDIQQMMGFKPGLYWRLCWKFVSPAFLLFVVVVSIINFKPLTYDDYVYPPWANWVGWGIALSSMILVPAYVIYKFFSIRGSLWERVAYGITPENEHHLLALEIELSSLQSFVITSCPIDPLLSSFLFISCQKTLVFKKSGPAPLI

Turning to `CN1C2CCC1C(C(=O)OCCF)C(c1ccc(I)cc1)C2` (stereo not given), the pKi is 6.94 in assay [1] and 8.40 in assay [3]. Also, the Selectivity in assay [2] is 125; in assay [4], 4.3.

Turning to `O=C(OCCCF)C1C2CCC(CC1c1ccc(Br)cc1)N2` (stereo not given), the pKi in assay [1] was 8.05; in assay [5] it was 8.30; in assay [6] it was 9.14; in assay [3] it was 9.52. In addition, the Selectivity in assay [2] came to 12.3; in assay [4], 0.42.

Turning to `COC(=O)C1C2CCC(CC1c1ccc(Br)cc1)N2` (stereo not given), the pKi in assay [1] is 8.99; in assay [6] it was 9.28; in assay [3], 9.02.

As to `CN1C2CCC1C(C(=O)OCCF)C(c1ccc(Br)cc1)C2` (stereo not given), the pKi in assay [1] is 6.55; in assay [5] it was 8.30; in assay [6], 8.63; in assay [3], 8.29. In addition, the Selectivity is 120 in assay [2] and 2.19 in assay [4].

Consider `O=C(OCCF)C1C(c2ccc(Br)cc2)CC2CCC1N2CCCF` (stereo not given), for which the negative logarithm of the Ki (pKi) in assay [1] was 8.69; in assay [6] it was 7.97; in assay [3], 7.74. Also, the Selectivity in assay [2] was 0.19; in assay [4] it was 1.72.

`O=C(OCCF)C1C2CCC(CC1c1ccc(Br)cc1)N2` (stereo not given): the pKi in assay [1] is 7.82; in assay [5], 8.30; in assay [6], 9.24; in assay [3], 9.62. Also, the results for the Selectivity in assay [2] and in assay [4] were 26.7 and 0.42, respectively.

On to `CN1C2CCC1C(C(=O)OCCCF)C(c1ccc(Br)cc1)C2` (stereo not given), for which the pKi in assay [1] was 6.61; in assay [5] it was 8.30; in assay [6], 8.72; in assay [3], 8.54. For the same compound, the Selectivity in assay [2] was 128; in assay [4], 1.5.

In the case of `O=C(OCCF)C1C2CCC(CC1c1ccc(I)cc1)N2` (stereo not given), the values for the pKi in assay [5], in assay [6] and in assay [3] were 8.30, 9.07 and 9.74, respectively. In addition, the Selectivity in assay [4] came out at 0.21.

For the compound `CN1C2CCC1C(C(=O)NCCF)C(c1ccc(Br)cc1)C2` (stereo not given), the pKi in assay [6] is 7.59; in assay [3], 7.41. The Selectivity in assay [4] was 1.51.

Regarding `CN1C2CCC1C(C(=O)NCCF)C(c1ccc(I)cc1)C2` (stereo not given), the negative logarithm of the Ki (pKi) was less than 5.00 in assay [1], 7.35 in assay [6] and 7.51 in assay [3]. Moreover, the Selectivity in assay [2] is more than 225; in assay [4], 0.69.

Consider `COC(=O)C1C(c2ccc(Br)cc2)CC2CCC1N2CCCF` (stereo not given), for which the Selectivity came to 58.9 in assay [2] and 10.9 in assay [4].

In the case of `COC(=O)C1C(c2ccc(Br)cc2)CC2CCC1N2C` (stereo not given), the pKi in assay [1] is 7.82; in assay [6], 9.52; in assay [3], 8.31. Further, the Selectivity in assay [2] is 0.02; in assay [4] it was 0.06.
